Screening results (PubChem BioAssay)
PGC1a acetyl inh: modulators of PGC1a acetylation; hit rate 0.17% among 350,000; AID 651687; U2OS PGC1a acetylation, AlphaScreen anti-acetyl-lysine; with virally co-expressed GCN5 acetyltransferase; inhibition, % at 15.6 µM;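 active means every replicate shows inhibition of at least 40%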;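 further: 0% = neutral control wells and 100% = positive control wells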
ARNT-TACC3 inh: disruptors of human ARNT/TACC3 interaction; AlphaScreen His-ARNT PAS-B/GST-TACC3 binding, luminescence; TACC3 fragment carries E629A point mutation; inhibition, % at 9.99 µM; AID 623870; Q9Y6A5; hit rate 0.66% among 390,000;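 active means mean inhibition of replicates at least 50% and at least half of replicates each reaching 50%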;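 further: 0% = complete ARNT plus TACC3 wells and 100% = ARNT alone without TACC3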
Ecoli rRNA inh: selective bacterial rRNA inhibition in E. coli. AID 720706. hit rate 1.6% among 350,000. E. coli WT GFP vs humanized-ribosome RFP mutants, fluorescence, 24 h; hits give low values; DMSO median 0, no signal -100. GFP signal change (wild-type ribosome), % (concentration not given with the values);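 active means significant combined selectivity score with lowered wild-type GFP, culture density cut under 30%, mutant RFP and density less affected; inactive means any of these conditions unmet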
CASP6 VEID inh: inhibitors of human caspase-6. P55212. purified caspase-6, Z-VEID-R110 cleavage fluorescence. inhibition, % at 12.5 µM. hit rate 0.53% among 350,000;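 active means mean inhibition across replicates at least about 35%, with every replicate also reaching that limit, limit read from the data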;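 further: 0% = median of neutral control wells and 100% = no fluorescence left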
S100A4 inh HTS: blocks human S100A4 binding to myosin IIA peptide. S100A4/TAMRA-MyoIIA peptide fluorescence polarization. inhibition, % at 10.7 µM. hit rate 0.14% among 360,000. AID 652163;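 active means mean inhibition of at least 70% across replicates, with every replicate also reaching that level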
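Compound dosing: one dose per compound; test system: human S100A4 monomer with TAMRA-labelled myosin IIA peptide; probe or stimulus: TAMRA-labelled myosin IIA heavy-chain peptide probe, 5 nM; medium: HEPES buffer with Ca2+, pH 7.2; schedule: 5 min incubation before reading; benchmarks: neutral control DMSO, positive control TFP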
ERAP1 HTS inh: ERAP1 (human) enzyme inhibition | Q9NZ08 | recombinant ERAP1, Leu-AMC fluorescence, 60 min | inhibition, % at 10.7 µM | hit rate 0.15% among 340,000;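 active means mean replicate inhibition of at least 30%, or all replicates individually reaching that 30% level; inactive means mean below 30% and not every replicate reaching it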;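 further: 0% = neutral control wells and 100% = L-leucinethiol positive control wells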
Target sequence (Q9NZ08 whole entry, looked up): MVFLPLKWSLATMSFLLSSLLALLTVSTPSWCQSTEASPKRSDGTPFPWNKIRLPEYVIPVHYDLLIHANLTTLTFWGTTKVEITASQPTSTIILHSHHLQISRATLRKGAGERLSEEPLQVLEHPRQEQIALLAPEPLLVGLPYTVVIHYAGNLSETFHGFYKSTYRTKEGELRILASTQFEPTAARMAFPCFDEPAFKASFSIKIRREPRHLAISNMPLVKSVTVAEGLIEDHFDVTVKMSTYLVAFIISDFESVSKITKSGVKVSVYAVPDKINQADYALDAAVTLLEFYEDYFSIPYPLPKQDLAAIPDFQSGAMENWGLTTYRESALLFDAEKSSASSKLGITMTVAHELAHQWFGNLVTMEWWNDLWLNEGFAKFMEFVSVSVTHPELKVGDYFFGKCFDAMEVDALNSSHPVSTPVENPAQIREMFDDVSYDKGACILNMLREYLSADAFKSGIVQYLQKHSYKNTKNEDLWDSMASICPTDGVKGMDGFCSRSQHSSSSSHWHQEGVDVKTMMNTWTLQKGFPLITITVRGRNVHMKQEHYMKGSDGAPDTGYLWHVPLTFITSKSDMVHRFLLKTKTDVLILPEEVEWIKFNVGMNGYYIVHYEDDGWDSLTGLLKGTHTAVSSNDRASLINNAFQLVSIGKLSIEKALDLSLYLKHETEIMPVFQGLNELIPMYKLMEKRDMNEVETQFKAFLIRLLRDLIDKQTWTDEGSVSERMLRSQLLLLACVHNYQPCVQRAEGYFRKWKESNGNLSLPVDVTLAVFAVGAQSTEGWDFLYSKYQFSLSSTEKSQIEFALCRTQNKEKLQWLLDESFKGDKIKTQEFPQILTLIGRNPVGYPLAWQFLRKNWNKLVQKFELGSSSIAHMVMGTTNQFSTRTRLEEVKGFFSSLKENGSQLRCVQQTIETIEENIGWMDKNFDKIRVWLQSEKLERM
The depositor's hits bear a star; nt = no result shown. An excerpt weighted towards active compounds, which were near 2.4% of everything screened.

SMILES	PGC1a acetyl inh	ARNT-TACC3 inh	Ecoli rRNA inh	CASP6 VEID inh	S100A4 inh HTS	ERAP1 HTS inh
Cc1ccc(S(=O)(=O)N2CCCCC2)cc1C(=O)Nc1ccc(S(=O)(=O)Nc2ncccn2)cc1	1	-1	5	51*	-4	nt
CCN(CC)S(=O)(=O)c1cccc(NC(=O)COc2ccc(F)cc2Br)c1	nt	-9	-27*	-5	-4	-2
CCC(=O)N1[C@H](CO)[C@H]2c3ccccc3N(C(=O)c3cccc(OC)c3)C[C@H]21	-3	0	-1	nt	nt	nt
COc1ccccc1Nc1nc(N)nc(CN2CCCCCC2)n1	5	89*	nt	nt	nt	nt
Cc1cccn2c(=O)c3cc(C(=O)NCCc4ccccc4)c(=N)n(CC4CCCO4)c3nc12 (stereo unspecified)	-27	-3	0	6	-2	-61
COCCNC(=S)N1CCC(c2nc(-c3ccc(N(C)C)cc3)no2)CC1	nt	8	nt	nt	nt	nt
CC(=O)Oc1ccc([N+](=O)[O-])cc1N1C(=O)c2ccccc2C1=O	2	10	3	9	3	-1
O=C(N/N=C/C=C/c1ccccc1[N+](=O)[O-])c1cccs1	4	-4	10	-4	2	-2
COc1cc2c(cc1OC)-c1cc(Nc3ccccc3C)nc(=O)n1CC2	8	23	-1	1	-9	3
COCC1=C2[C@@H](CCc3ccccc3)OB(O)C[C@@H]2n2c(=O)n(-c3ccccc3)c(=O)n2C1	7	nt	nt	2	0	0
COc1ccc2c3c(n(C)c2c1)[C@H](CO)N(C(C)=O)CC31CCN(Cc2ccccc2OC)CC1	11	nt	1	-1	-6	0
O=C(NN=C1c2ccccc2-c2ccccc21)c1ccccc1Br	66*	-5	28	2	1	0
Cn1ncc(Br)c1C(=O)NC12CC3CC(CC(C3)C1)C2	nt	-3	-30*	-4	7	3
O=C(O)CSc1c(-c2ccccc2)c2cc(Cl)ccc2[nH]c1=O	nt	-7	-28*	-1	-8	-3
Nc1ccccc1SC(CC(=O)c1ccccc1)c1cccc([N+](=O)[O-])c1 (stereo unspecified)	-11	nt	-24*	-1	-2	-1
COc1ccc2c3c(n(C)c2c1)[C@H](CO)N(Cc1ccc2c(c1)OCO2)CC31CCN(C(=O)C2CC2)CC1	nt	nt	-4	nt	nt	nt
CCC(=O)N(C)C[C@@H]1Oc2ncc(-c3ccccc3OC)cc2C(=O)N([C@@H](C)CO)C[C@H]1C	3	-6	1	1	4	-2
CC(C)c1ccc(NC(=O)c2ccc3c(c2)CCN3S(C)(=O)=O)cc1	82*	6	4	-3	5	1
O=C(CSc1nnc2ccccn12)NC(=O)c1ccccc1Cl	nt	nt	2	39*	-4	3
O=C(/C=C/c1ccc(O)cc1)c1ccc(NC2=C(N3CCCCC3)C(=O)c3ccccc3C2=O)cc1	6	26	-37*	3	-3	0
Cc1ccc(S(=O)(=O)N2CCC(C(=O)NCCN3CCOCC3)CC2)cc1C	2	-4	22	-5	-4	2
C[C@@H]1CCCCO[C@@H](CN(C)Cc2ccc(C(=O)Nc3ccccc3N)cc2)[C@@H](C)CN([C@H](C)CO)C(=O)c2cc(NC(=O)Nc3ccc4c(c3)OCO4)ccc2O1	5	-2	-1	nt	nt	nt
CO[C@H](CN(C)Cc1cc(F)ccc1F)[C@H](C)CN([C@H](C)CO)S(=O)(=O)c1ccc(Cl)cc1	-6	1	-6	-1	-6	-2
Cc1ccc(-n2c(C)c(C)c3c(NCCO)ncnc32)cc1	nt	27*	-1	1	4	2
CCC1(C)Cc2ccccc2-c2nc(NCCO)[nH]c(=O)c21 (stereo unspecified)	nt	-8	-40	1	1	-3
O=C(Nc1ccccc1C(=O)N1CCCC1)c1ccccc1	-13	-8	9	1	-4	-1
COc1ccc(CN2CN(S(=O)(=O)c3cccs3)c3nc4ccccc4nc32)cc1	-4	4	-42*	4	-3	1
O=C(O)CCCc1ccc2ccc3cccc4ccc1c2c34	-5	10	-10	6	1	3
CCCNC(=O)C[C@H]1CC[C@H]2[C@@H](COc3ccc(NC(=O)c4cccc(OC)c4)cc3C(=O)N2C)O1	3	6	-1	-2	-14	-1
